Source: PubChem BioAssay
Calls of active or inactive are those of the source.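 The calls were made as follows, unless noted: active = viability at or under a set limit in both replicates, limit being median viability minus 3 SD (cut at about 48% in these data, passing the limit was not always enough); inconclusive = at or under the limit in just one replicate; inactive = at or above the limit in both replicates.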

Tests used:
[1] = HUVEC growth inhibition – cell-based, human, primary screen (AID 575;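 active = viability at or below 30% in both replicate assays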;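 also: 100% = median of untreated cell wells with 0.1% DMSO on each plate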); conditions: HUVEC proliferation, CellTiter-Glo luminescence, 72 h; at 10 µM; stronger effect = lower value
In short: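 System: primary human umbilical vein endothelial cells; Quantity: 1250 endothelial cells in each well; Buffer or medium: supplemented EBM, 2% fetal bovine serum; Doses: one dose, 10 µM final, 0.1% DMSO; Incubation: 72 h compound incubation; Technique: ATP-based CellTiter-Glo luminescent read; Evaluation: percent of median DMSO-control luminescence; Controls: vehicle and MePR control wells.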

[2] = H69AR cell proliferation blockers – human, duplicate replicates, primary screen (AID 580); conditions: H69AR lung tumor cells viability, ATP luminescence, 72 h; at 10 µM; stronger effect = lower value;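 also: 100% = mean luminescence of untreated wells and 0% = no signal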
[3] = MRP1 drug-resistance reversers in H69AR cells – cell-based, doxorubicin co-treatment, pilot screen (AID 601;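 active = viability loss from added drug above about 55%, and viability with drug at most 40%, in both replicates, limit read from the data, passing the limit was not always enough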); conditions: CellTiter-Glo, 72 h, at 10 µM; for differential viability (reversal): stronger effect = higher value
[4] = yeast transport mutant growth inhibition pilot in 384-well plates, post-Golgi transport modulator project (AID 636; in the data active = inhibition above about 31%); conditions: absorbance 615 nm, about 18 h, stronger effect = higher value
[5] = growth suppression of yeast trafficking mutant, preliminary HTS, modulators of trafficking downstream of Golgi apparatus project, 1536-format plate, OD 615 nm (AID 637; in the data active = inhibition above about 30%); conditions: yeast transport mutant growth, absorbance 615 nm, 18 h; stronger effect = higher value
[6] = H69AR cells + 2 uM doxorubicin, measured here: viability with 2 uM doxorubicin, stronger effect = lower value
[7] = H69AR cells, compound alone cytotoxicity

Row | SMILES | viability [1] | viability [2] | differential viability (reversal) ([3]; H69AR cells + 2 uM doxorubicin) | viability [3, 6] | viability [3, 7] | inhibition [4] | inhibition [5]
1 | CC1CN(c2nc3ccccc3nc2C(C#N)C(=O)NCc2ccc3c(c2)OCO3)CC(C)O1 (stereo unspecified) | 84.6% (inactive) | 91.2% (inactive) | -5.39% (inactive) | 96.6% | 91.2% | -4.93% (inactive) | 4.76% (inactive)
2 | C1=CC2CC1CC2CN1CCN(c2ccccc2)CC1 (stereo unspecified) | 97.7% (inactive) | 91.8% (inactive) | -2.94% (inactive) | 94.8% | 91.8% | 1.45% (inactive) | -1.27% (inactive)
3 | COC(=O)c1sccc1NC(=O)c1ccncc1 | 115% (inactive) | 86.4% (inactive) | 8.91% (inactive) | 77.5% | 86.4% | -3.95% (inactive) | 5.56% (inactive)
4 | O=C(c1cc(-c2cccc(O)c2)on1)N1CCN(C(c2ccccc2)c2ccccc2)CC1 | 98.8% (inactive) | 26.8% (active) | 4.38% (inactive) | 22.4% | 26.8% | 0.26% (inactive) | -3.5% (inactive)
5 | COC(=O)c1cccc(NC(=O)CSc2nnc(COc3ccccc3)n2C)c1 | 102% (inactive) | 101% (inactive) | 13.7% (inactive) | 87% | 101% | -4.27% (inactive) | 2.22% (inactive)
6 | CC1CCCCN1CCNS(=O)(=O)c1ccc2c(c1)oc(=O)n2C (stereo unspecified) | 87% (inactive) | 108% (inactive) | 7.79% (inactive) | 99.9% | 108% | -6.13% (inactive) | -1.11% (inactive)
7 | Cn1c(Cc2csc(N)n2)nnc1SCC(=O)NC1CCCCC1 | 112% (inactive) | 96.8% (inactive) | -5.84% (inactive) | 103% | 96.8% | 0.92% (inactive) | -0.63% (inactive)
8 | C=C(C)Cn1c(CCNC(=O)CC)nc2ccccc21 | 100% (inactive) | 104% (inactive) | 12.7% (inactive) | 91.4% | 104% | -3.95% (inactive) | -0.63% (inactive)
9 | CC1(C)CC(=O)C2=C(C1)Nc1nc(SCCN3CCOCC3)[nH]c(=O)c1C2c1cccs1 (stereo unspecified) | 99.6% (inactive) | 89.9% (inactive) | 2.1% (inactive) | 87.8% | 89.9% | 1.69% (inactive) | 24% (inactive)
10 | COc1ccc(OC)c(S(=O)(=O)NCCO)c1 | 87.5% (inactive) | 95.2% (inactive) | 14.5% (inactive) | 80.7% | 95.2% | -2.34% (inactive) | 6.35% (inactive)
11 | CCCn1c(SCC(=O)Nc2ccccc2C(=O)OCC)nc2c1c(=O)n(C)c(=O)n2C | 102% (inactive) | 95.7% (inactive) | 2.55% (inactive) | 93.1% | 95.7% | -8% (inactive) | -3.02% (inactive)
12 | CC(=O)Nc1ccc(N2CCN(Cc3ccccc3F)CC2)cc1 | 88.8% (inactive) | 92.5% (inactive) | 8.67% (inactive) | 83.8% | 92.5% | -0.91% (inactive) | 1.11% (inactive)
13 | CC1CCN(C(=O)c2ccc(C(=O)N3CCC(C)CC3)cc2)CC1 | 87.3% (inactive) | 101% (inactive) | 5.22% (inactive) | 95.4% | 101% | -0.66% (inactive) | 0.48% (inactive)
14 | CCc1ccc2[nH]c(=O)c(C(c3nnnn3CC3CCCO3)N3CCCc4ccccc43)cc2c1 (stereo unspecified) | 88.5% (inactive) | 91.8% (inactive) | -6.4% (inactive) | 98.2% | 91.8% | -7.2% (inactive) | -1.9% (inactive)
15 | Cc1nnc(NC2CCCCC2)[nH]c1=O | 87.5% (inactive) | 87.1% (inactive) | 6.85% (inactive) | 80.3% | 87.1% | -5.19% (inactive) | 3.02% (inactive)
16 | C/C(=N\O)c1ccc2c3c([nH]c2c1)CCCC3 | 25.3% (active) | 88.1% (inactive) | -8.65% (inactive) | 96.8% | 88.1% | -3.77% (inactive) | -0.16% (inactive)
17 | O=C(CNC(=O)c1cccs1)NCCN1CCN(c2ccccc2F)CC1 | 101% (inactive) | 89.3% (inactive) | 12.1% (inactive) | 77.2% | 89.3% | -3.95% (inactive) | 2.54% (inactive)
18 | Cc1ccc(N2CC(C(=O)Nc3ccc4c(c3)OCO4)CC2=O)cc1 (stereo unspecified) | 101% (inactive) | 99.6% (inactive) | 12% (inactive) | 87.6% | 99.6% | -3.25% (inactive) | -0.79% (inactive)
19 | Cn1c(=O)c2c(nc(SCC(=O)NCc3ccc4c(c3)OCO4)n2Cc2ccccc2)n(C)c1=O | 93.4% (inactive) | 92.6% (inactive) | -7.06% (inactive) | 99.7% | 92.6% | 0.26% (inactive) | -4.13% (inactive)

Row | SMILES | viability [1] | viability [2] | differential viability (reversal) ([3]; H69AR cells + 2 uM doxorubicin) | viability [3, 6] | viability [3, 7] | inhibition [4] | inhibition [5]
20 | CCOc1ccc(C(=O)Nc2cc(C)on2)cc1OCC | 90.1% (inactive) | 89.9% (inactive) | 0.35% (inactive) | 89.6% | 89.9% | -4.87% (inactive) | 3.17% (inactive)
21 | Cc1ccccc1OCCn1c(=O)oc2ccccc21 | 82.3% (inactive) | 91.5% (inactive) | 16.8% (inactive) | 74.7% | 91.5% | -5.07% (inactive) | 2.38% (inactive)
22 | COc1ccc(S(=O)(=O)N2CCC(C(=O)NCc3ccco3)CC2)cc1 | 93.8% (inactive) | 86.6% (inactive) | -1.91% (inactive) | 88.5% | 86.6% | -4.53% (inactive) | -3.97% (inactive)
23 | CCOC(=O)C1=C(CC)Nc2ccccc2N=C1NC(=O)Nc1ccccc1OC | 50.5% (inactive) | 74% (inactive) | -0.52% (inactive) | 74.5% | 74% | 0.52% (inactive) | 1.11% (inactive)
24 | CCN(CC)CCNC(=O)C1CCN(S(=O)(=O)N2CCCCC2)CC1 | 100% (inactive) | 94.8% (inactive) | 0.23% (inactive) | 94.6% | 94.8% | -3.82% (inactive) | 0.32% (inactive)
25 | Nc1nc2ccccc2n1/N=C/c1ccc(Br)cc1 | 72.4% (inactive) | 86.8% (inactive) | 4.02% (inactive) | 82.8% | 86.8% | -3.95% (inactive) | 8.57% (inactive)
26 | CCCOc1ccc(N2C(=O)CC(SCCN)C2=O)cc1 (stereo unspecified) | 88.2% (inactive) | 108% (inactive) | 8.12% (inactive) | 100% | 108% | -5.47% (inactive) | -3.02% (inactive)
27 | CN=C(Nc1ccc2c(c1)OCO2)SC1CC(=O)N(c2ccccc2)C1=O (stereo unspecified) | 78.3% (inactive) | 82.3% (inactive) | -0.04% (inactive) | 82.3% | 82.3% | -4.93% (inactive) | -0.79% (inactive)
28 | Cc1nc(-c2ccc(NC(=O)c3cccs3)cc2)cs1 | 58.8% (inactive) | 62.3% (inactive) | 9.12% (inactive) | 53.2% | 62.3% | 0.13% (inactive) | 1.9% (inactive)
29 | C#CCN1C(=O)C(O)(CC(=O)c2cc(OC)ccc2OC)c2ccccc21 (stereo unspecified) | 78.6% (inactive) | 38.7% (active) | -16.8% (inactive) | 55.5% | 38.7% | -4.8% (inactive) | 1.9% (inactive)
30 | CCN(CC(=O)NC(=O)NCc1ccco1)Cc1nc2ccccc2c(=O)[nH]1 | 86.5% (inactive) | 79.7% (inactive) | 2.42% (inactive) | 77.3% | 79.7% | -0.78% (inactive) | 1.43% (inactive)
31 | COc1ccccc1-n1cnnc1SCC(=O)c1ccc[nH]1 | 106% (inactive) | 108% (inactive) | 9.87% (inactive) | 98.1% | 108% | -2.21% (inactive) | 2.54% (inactive)
32 | CCOC(=O)CSc1nnc(CNC(=O)c2ccc(S(=O)(=O)N3CCCC3)cc2)n1C | 99.1% (inactive) | 112% (inactive) | 28.2% (inactive) | 84% | 112% | -2.6% (inactive) | 0.63% (inactive)
33 | COc1ccc(C(=O)Nc2ccc(S(=O)(=O)Nc3nccnc3OC)cc2)cc1OC | 97.4% (inactive) | 99.6% (inactive) | 11% (inactive) | 88.6% | 99.6% | 1.69% (inactive) | 4.6% (inactive)
34 | CCCn1cc(C(CC(=O)O)C(=O)O)c2ccccc21 (stereo unspecified) | 92.8% (inactive) | 89.1% (inactive) | -3.86% (inactive) | 93% | 89.1% | -7.33% (inactive) | 5.24% (inactive)
35 | CC(C)(CSc1nncn1N)NS(=O)(=O)c1ccc(Cl)cc1 | 91.9% (inactive) | 98.3% (inactive) | 1.6% (inactive) | 96.7% | 98.3% | -2.27% (inactive) | -0.79% (inactive)
36 | COc1ccccc1CN(Cc1nc2ccccc2c(=O)[nH]1)C(=O)Nc1ccccc1 | 89.4% (inactive) | 86.6% (inactive) | -3.29% (inactive) | 89.9% | 86.6% | -4.61% (inactive) | -4.13% (inactive)
37 | CC1(C)CC(=O)C2=C(C1)N(Cc1ccco1)C(=O)C2(NC(=O)C1CCCCC1)C(F)(F)F (stereo unspecified) | 88% (inactive) | 92.1% (inactive) | 10.7% (inactive) | 81.3% | 92.1% | -4.47% (inactive) | 5.56% (inactive)
38 | O=C(NCc1n[nH]c(=S)n1-c1ccc(F)cc1)c1ccco1 | 102% (inactive) | 96.2% (inactive) | 6.98% (inactive) | 89.2% | 96.2% | -0.53% (inactive) | -1.11% (inactive)
